System: U2OS
Assay: Multiplex assay against U2OS
Type: toxicity, cell-based
Details: human
Outline: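 Imaging took place on a CQ1 microscope at 37°C and 5% CO2 once compound had been added to live cells stained at seeding with Hoechst33342, BioTracker Green Microtubule Cytoskeleton Dye, MitoTracker Red and Annexin V Alexa Fluor 680. CellPathfinder machine-learning gating classed cells as Hoechst high-intensity objects or normal cells, classed normal cells as having healthy, pyknosed or fragmented nuclei, and classed pyknosed cells as mitotic or apoptotic. Tubulin, mitochondrial-mass and membrane-permeability phenotypes are per cents of the healthy-nucleus cells.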

[1] = 12 h, 1 µM, compound concentration 1 uM, replicate 1
[2] = 12 h, 1 µM, compound concentration 1 uM, replicate 2
[3] = 12 h, 10 µM, compound concentration 10 uM, replicate 1
[4] = 12 h, 10 µM, compound concentration 10 uM, replicate 2
[5] = 24 h, 1 µM, compound concentration 1 uM, replicate 1
[6] = 24 h, 1 µM, compound concentration 1 uM, replicate 2
[7] = 24 h, 10 µM, compound concentration 10 uM, replicate 1
[8] = 24 h, 10 µM, compound concentration 10 uM, replicate 2
[9] = 48 h, 1 µM, compound concentration 1 uM, replicate 1
[10] = 48 h, 1 µM, compound concentration 1 uM, replicate 2
[11] = 48 h, 10 µM, compound concentration 10 uM, replicate 1
[12] = 48 h, 10 µM, compound concentration 10 uM, replicate 2

Which results are given for `C[C@@H](NCCCc1cccc(C(F)(F)F)c1)c1cccc2ccccc12.Cl` [CINACALCET HYDROCHLORIDE]?
Population Fragmented Nuclei (%) [1]: 6%; Population Healthy Nuclei (%) [1]: 79%; Population Hoechst High Intensity Objects (%) [1]: 5%; Population Membrane Permeable-Phenotype (%) [1]: 4%; Population Mitochondria Different-Phenotype (%) [1]: 30%; Population Normal (%) [1]: 94%; Population Pyknosed Nuclei (%) [1]: 13%; Population Tubulin-Different-Phenotype (%) [1]: 40%; Total Cell Count [1]: 184; Population Apoptotic (%) [2]: 33%; Population Fragmented Nuclei (%) [2]: 10%; Population Healthy Nuclei (%) [2]: 76%; Population Hoechst High Intensity Objects (%) [2]: 9%; Population Membrane Permeable-Phenotype (%) [2]: 11%; Population Mitochondria Different-Phenotype (%) [2]: 22%; Population Mitotic Cells (%) [2]: 66%; Population Normal (%) [2]: 90%; Population Pyknosed Nuclei (%) [2]: 12%; Population Tubulin-Different-Phenotype (%) [2]: 36%; Total Cell Count [2]: 52; Population Apoptotic (%) [3]: 41%; Population Fragmented Nuclei (%) [3]: 14%; Population Healthy Nuclei (%) [3]: 60%; Population Hoechst High Intensity Objects (%) [3]: 9%; Population Membrane Permeable-Phenotype (%) [3]: 22%; Population Mitotic Cells (%) [3]: 58%; Population Normal (%) [3]: 90%; Population Pyknosed Nuclei (%) [3]: 24%; Population Tubulin-Different-Phenotype (%) [3]: 98%; Total Cell Count [3]: 155; Population Apoptotic (%) [4]: 88%; Population Fragmented Nuclei (%) [4]: 20%; Population Healthy Nuclei (%) [4]: 23%; Population Hoechst High Intensity Objects (%) [4]: 7%; Population Membrane Permeable-Phenotype (%) [4]: 33%; Population Mitochondria Different-Phenotype (%) [4]: 93%; Population Mitotic Cells (%) [4]: 11%; Population Normal (%) [4]: 92%; Population Pyknosed Nuclei (%) [4]: 55%; Population Tubulin-Different-Phenotype (%) [4]: 93%; Total Cell Count [4]: 68; Population Apoptotic (%) [5]: 29%; Population Fragmented Nuclei (%) [5]: 5%; Population Healthy Nuclei (%) [5]: 82%; Population Hoechst High Intensity Objects (%) [5]: 3%; Population Membrane Permeable-Phenotype (%) [5]: 4%; Population Mitochondria Different-Phenotype (%) [5]: 20%; Population Mitotic Cells (%) [5]: 70%; Population Normal (%) [5]: 96%; Population Pyknosed Nuclei (%) [5]: 12%; Population Tubulin-Different-Phenotype (%) [5]: 20%; Total Cell Count [5]: 205; Population Apoptotic (%) [6]: 36%; Population Fragmented Nuclei (%) [6]: 8%; Population Healthy Nuclei (%) [6]: 69%; Population Hoechst High Intensity Objects (%) [6]: 7%; Population Membrane Permeable-Phenotype (%) [6]: 5%; Population Mitochondria Different-Phenotype (%) [6]: 26%; Population Mitotic Cells (%) [6]: 63%; Population Normal (%) [6]: 92%; Population Pyknosed Nuclei (%) [6]: 22%; Population Tubulin-Different-Phenotype (%) [6]: 17%; Total Cell Count [6]: 53; Population Apoptotic (%) [7]: 72%; Population Fragmented Nuclei (%) [7]: 14%; Population Healthy Nuclei (%) [7]: 51%; Population Hoechst High Intensity Objects (%) [7]: 6%; Population Membrane Permeable-Phenotype (%) [7]: 46%; Population Mitochondria Different-Phenotype (%) [7]: 97%; Population Mitotic Cells (%) [7]: 28%; Population Normal (%) [7]: 93%; Population Pyknosed Nuclei (%) [7]: 34%; Population Tubulin-Different-Phenotype (%) [7]: 100%; Total Cell Count [7]: 157; Population Apoptotic (%) [8]: 92%; Population Fragmented Nuclei (%) [8]: 15%; Population Healthy Nuclei (%) [8]: 32%; Population Hoechst High Intensity Objects (%) [8]: 24%; Population Membrane Permeable-Phenotype (%) [8]: 52%; Population Mitochondria Different-Phenotype (%) [8]: 88%; Population Mitotic Cells (%) [8]: 7%; Population Normal (%) [8]: 75%; Population Pyknosed Nuclei (%) [8]: 51%; Population Tubulin-Different-Phenotype (%) [8]: 82%; Total Cell Count [8]: 69; Population Apoptotic (%) [9]: 38%; Population Fragmented Nuclei (%) [9]: 8%; Population Healthy Nuclei (%) [9]: 80%; Population Hoechst High Intensity Objects (%) [9]: 2%; Population Membrane Permeable-Phenotype (%) [9]: 3%; Population Mitochondria Different-Phenotype (%) [9]: 11%; Population Mitotic Cells (%) [9]: 61%; Population Normal (%) [9]: 97%; Population Pyknosed Nuclei (%) [9]: 11%; Population Tubulin-Different-Phenotype (%) [9]: 16%; Total Cell Count [9]: 293; Population Apoptotic (%) [10]: 54%; Population Fragmented Nuclei (%) [10]: 14%; Population Healthy Nuclei (%) [10]: 70%; Population Hoechst High Intensity Objects (%) [10]: 6%; Population Membrane Permeable-Phenotype (%) [10]: 8%; Population Mitochondria Different-Phenotype (%) [10]: 18%; Population Mitotic Cells (%) [10]: 45%; Population Normal (%) [10]: 93%; Population Pyknosed Nuclei (%) [10]: 15%; Population Tubulin-Different-Phenotype (%) [10]: 12%; Total Cell Count [10]: 75; Population Apoptotic (%) [11]: 70%; Population Fragmented Nuclei (%) [11]: 26%; Population Healthy Nuclei (%) [11]: 33%; Population Hoechst High Intensity Objects (%) [11]: 7%; Population Membrane Permeable-Phenotype (%) [11]: 58%; Population Mitochondria Different-Phenotype (%) [11]: 96%; Population Mitotic Cells (%) [11]: 29%; Population Normal (%) [11]: 92%; Population Pyknosed Nuclei (%) [11]: 39%; Population Tubulin-Different-Phenotype (%) [11]: 98%; Total Cell Count [11]: 176; Population Apoptotic (%) [12]: 91%; Population Fragmented Nuclei (%) [12]: 18%; Population Healthy Nuclei (%) [12]: 35%; Population Hoechst High Intensity Objects (%) [12]: 22%; Population Membrane Permeable-Phenotype (%) [12]: 78%; Population Mitochondria Different-Phenotype (%) [12]: 89%; Population Mitotic Cells (%) [12]: 8%; Population Normal (%) [12]: 77%; Population Pyknosed Nuclei (%) [12]: 45%; Population Tubulin-Different-Phenotype (%) [12]: 94%; Total Cell Count [12]: 68

Source: ChEMBL document CHEMBL4689842, “EUbOPEN Chemogenomics Library wave 1” (2021)
